The record followed here is ChEMBL document CHEMBL3526073, “Hydralazine as a selective probe inactivator of aldehyde oxidase in human hepatocytes: estimation of the contribution of aldehyde oxidase to metabolic clearance” (Drug Metab Dispos, 2012).

Data set [1] in a line: Drug metabolism in cryopreserved human hepatocytes assessed as CYP450-mediated formation of desethylzaleplon at 20 uM after 30 mins by LC-MS/MS analysis in presence of 25 uM of hydralazine. The data set is classed as ADME, cell-based, Hepatocyte. Conditions: 0.5 h. A digest of the protocol:
(§1)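 Pooled cryopreserved human hepatocytes (five-donor pool, viability >80%) in Williams E medium, preincubated 30 min at 37°C under O2/CO2 (95/5). Zaleplon 20 μM final, with hydralazine 0–200 μM or 1-aminobenzotriazole 0–1.5 mM co-added, incubated 30 min. Reaction stopped with cold acetonitrile containing internal standard. Oxozaleplon (AO product) and desethylzaleplon (CYP product) measured by LC-MS/MS and expressed as percent of control.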

A short description of data set [2]: Drug metabolism in cryopreserved human hepatocytes assessed as CYP450-mediated formation of desethylzaleplon at 20 uM after 30 mins by LC-MS/MS analysis in presence of 50 uM hydralazine. Format: ADME, cell-based, Hepatocyte. Conditions: 0.5 h. A digest of the protocol:
as §1

The target in data set [3] is T1, Aldehyde oxidase (Homo sapiens, UniProt Q06278).
T1 sequence (Q06278 whole entry): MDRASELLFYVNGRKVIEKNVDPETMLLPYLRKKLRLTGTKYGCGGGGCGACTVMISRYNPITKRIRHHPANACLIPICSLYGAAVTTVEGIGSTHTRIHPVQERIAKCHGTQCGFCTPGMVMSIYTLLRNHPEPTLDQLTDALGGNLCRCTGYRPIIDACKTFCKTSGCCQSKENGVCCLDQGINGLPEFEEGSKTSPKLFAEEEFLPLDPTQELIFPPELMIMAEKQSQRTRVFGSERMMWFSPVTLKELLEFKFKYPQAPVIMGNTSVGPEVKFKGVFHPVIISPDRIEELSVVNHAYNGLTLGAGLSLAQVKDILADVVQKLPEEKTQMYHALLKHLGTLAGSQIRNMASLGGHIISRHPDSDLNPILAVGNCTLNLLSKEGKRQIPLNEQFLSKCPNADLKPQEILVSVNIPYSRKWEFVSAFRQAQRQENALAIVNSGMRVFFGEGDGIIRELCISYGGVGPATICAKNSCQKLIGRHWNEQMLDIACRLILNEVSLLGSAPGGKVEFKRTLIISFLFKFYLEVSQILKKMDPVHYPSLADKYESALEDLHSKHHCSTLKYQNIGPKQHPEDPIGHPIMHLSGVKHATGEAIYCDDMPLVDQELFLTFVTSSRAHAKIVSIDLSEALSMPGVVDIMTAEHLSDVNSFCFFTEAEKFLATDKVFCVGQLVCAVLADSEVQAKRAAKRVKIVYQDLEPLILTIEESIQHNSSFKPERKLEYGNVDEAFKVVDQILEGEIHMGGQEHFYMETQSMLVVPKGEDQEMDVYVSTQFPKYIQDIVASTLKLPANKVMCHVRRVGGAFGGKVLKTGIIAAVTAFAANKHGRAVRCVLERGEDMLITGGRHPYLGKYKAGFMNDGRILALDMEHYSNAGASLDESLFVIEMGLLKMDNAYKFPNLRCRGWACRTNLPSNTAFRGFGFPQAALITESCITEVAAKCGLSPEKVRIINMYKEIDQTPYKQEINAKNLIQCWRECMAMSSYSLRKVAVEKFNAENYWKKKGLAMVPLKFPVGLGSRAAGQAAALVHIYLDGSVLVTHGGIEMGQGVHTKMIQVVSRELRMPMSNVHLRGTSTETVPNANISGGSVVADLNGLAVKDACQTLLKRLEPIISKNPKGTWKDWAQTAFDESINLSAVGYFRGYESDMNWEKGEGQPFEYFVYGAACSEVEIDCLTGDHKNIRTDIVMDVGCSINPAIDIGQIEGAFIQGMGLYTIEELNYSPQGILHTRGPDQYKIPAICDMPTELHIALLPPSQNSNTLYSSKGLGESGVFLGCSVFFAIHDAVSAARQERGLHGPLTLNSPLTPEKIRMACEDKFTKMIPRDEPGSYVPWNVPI
The data set can be described thus: Drug metabolism in cryopreserved human hepatocytes assessed as aldehyde oxidase-mediated formation of oxozaleplon at 20 uM after 30 mins by LC-MS/MS analysis in presence of 1.5 mM of 1-aminobenzotriazole. Format: ADME, cell-based, Hepatocyte. Conditions: 0.5 h. A digest of the protocol:
as §1

The target in data set [4] is T1, Aldehyde oxidase. Description: Inhibition of aldehyde oxidase in human liver cytosol assessed as production of oxozoniporide.
For data set [5], the target named is T1, Aldehyde oxidase. Description: Drug metabolism in cryopreserved human hepatocytes assessed as aldehyde oxidase-mediated formation of oxozaleplon at 20 uM after 30 mins by LC-MS/MS analysis. Format: ADME, cell-based, Hepatocyte. The conditions noted are these: 0.5 h. A digest of the protocol:
as §1

Data set [6] can be described thus: Drug metabolism in cryopreserved human hepatocytes assessed as CYP450-mediated formation of desethylzaleplon at 20 uM after 30 mins by LC-MS/MS analysis. Format: ADME, cell-based, Hepatocyte. The conditions noted are these: 0.5 h. A digest of the protocol:
as §1

Data set [7] deals with T1, Aldehyde oxidase. Conditions: hepatocytes, 2 h, 10 µM.
In data set [8] the target is T1, Aldehyde oxidase. Conditions: hepatocytes, 2 h, 10 µM. This is another data set of the same source.
A short description of data set [9]: Drug level in cryopreserved human hepatocytes assessed as CYP450-mediated metabolite formation treated with 20 uM of zaleplon after 30 mins by LC-MS/MS analysis. Format: ADME, cell-based, Hepatocyte. The conditions noted are these: 0.5 h. A digest of the protocol:
as §1

Data set [10] deals with T2, CYP1A2 (Homo sapiens, UniProt P05177).
T2 sequence (P05177 whole entry): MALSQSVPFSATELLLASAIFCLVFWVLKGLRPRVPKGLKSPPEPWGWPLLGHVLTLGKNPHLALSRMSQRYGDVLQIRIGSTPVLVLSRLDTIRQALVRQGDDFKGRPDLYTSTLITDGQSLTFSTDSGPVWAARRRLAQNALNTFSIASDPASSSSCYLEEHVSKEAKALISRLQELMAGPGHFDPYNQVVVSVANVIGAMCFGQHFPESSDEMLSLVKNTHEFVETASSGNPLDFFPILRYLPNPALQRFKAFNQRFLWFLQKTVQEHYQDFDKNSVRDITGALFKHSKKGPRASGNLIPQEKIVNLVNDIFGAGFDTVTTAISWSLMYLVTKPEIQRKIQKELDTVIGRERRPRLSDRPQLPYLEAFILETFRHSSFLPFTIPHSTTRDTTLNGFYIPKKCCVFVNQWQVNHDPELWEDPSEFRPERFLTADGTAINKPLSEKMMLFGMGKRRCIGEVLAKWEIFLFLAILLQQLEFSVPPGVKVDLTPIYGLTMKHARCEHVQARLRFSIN
The data set can be described thus: Inhibition of CYP1A2 in human liver microsomes assessed as residual activity using phenacetin as substrate at 50 uM relative to control. The conditions noted are these: probe phenacetin.

In data set [11] the target is T3, CYP2C8 (Homo sapiens, UniProt P10632).
T3 sequence (P10632 whole entry): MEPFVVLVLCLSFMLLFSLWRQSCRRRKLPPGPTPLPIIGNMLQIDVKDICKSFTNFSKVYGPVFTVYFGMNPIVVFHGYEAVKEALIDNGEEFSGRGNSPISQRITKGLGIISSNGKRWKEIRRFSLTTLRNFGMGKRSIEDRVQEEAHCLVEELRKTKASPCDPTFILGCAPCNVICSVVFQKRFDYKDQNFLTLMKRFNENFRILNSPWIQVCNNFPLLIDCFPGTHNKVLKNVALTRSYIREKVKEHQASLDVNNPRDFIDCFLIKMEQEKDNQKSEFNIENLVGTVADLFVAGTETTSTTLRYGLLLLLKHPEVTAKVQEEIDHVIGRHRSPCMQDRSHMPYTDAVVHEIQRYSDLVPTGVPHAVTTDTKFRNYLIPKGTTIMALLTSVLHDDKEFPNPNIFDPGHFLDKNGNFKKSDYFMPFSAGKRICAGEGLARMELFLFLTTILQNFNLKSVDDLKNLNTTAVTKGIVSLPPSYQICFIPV
Description: Inhibition of CYP2C8 in human liver microsomes assessed as residual activity using paclitaxel as substrate at 50 uM relative to control. Conditions: probe paclitaxel. Background: Liver microsomes are a subcellular fraction often used to study metabolism.

The target of data set [12] is T4, CYP2C9 (Homo sapiens, UniProt P11712). Description: Inhibition of CYP2C9 in human liver microsomes assessed as residual activity using diclofenac as substrate at 50 uM relative to control. The conditions noted are these: probe diclofenac.
T4 sequence (P11712 whole entry): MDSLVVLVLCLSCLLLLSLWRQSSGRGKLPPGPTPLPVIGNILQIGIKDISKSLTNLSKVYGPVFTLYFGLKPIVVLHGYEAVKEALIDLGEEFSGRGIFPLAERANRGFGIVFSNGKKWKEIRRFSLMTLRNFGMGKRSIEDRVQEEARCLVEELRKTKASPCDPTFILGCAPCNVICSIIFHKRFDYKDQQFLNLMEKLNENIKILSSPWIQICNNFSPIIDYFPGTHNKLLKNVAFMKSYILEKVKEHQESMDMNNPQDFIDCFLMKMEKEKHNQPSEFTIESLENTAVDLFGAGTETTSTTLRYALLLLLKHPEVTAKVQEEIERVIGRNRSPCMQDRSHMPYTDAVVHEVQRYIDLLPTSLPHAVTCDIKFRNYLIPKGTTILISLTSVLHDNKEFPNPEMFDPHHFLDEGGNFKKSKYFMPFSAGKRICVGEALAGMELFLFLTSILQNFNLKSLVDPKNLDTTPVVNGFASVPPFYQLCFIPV
Data set [13] deals with T5, CYP2C19 (Homo sapiens, UniProt P33261). The data set can be described thus: Inhibition of CYP2C19 in human liver microsomes assessed as residual activity using S-mephenytoin as substrate at 50 uM relative to control. Conditions: probe S-mephenytoin.
T5 sequence (P33261 whole entry): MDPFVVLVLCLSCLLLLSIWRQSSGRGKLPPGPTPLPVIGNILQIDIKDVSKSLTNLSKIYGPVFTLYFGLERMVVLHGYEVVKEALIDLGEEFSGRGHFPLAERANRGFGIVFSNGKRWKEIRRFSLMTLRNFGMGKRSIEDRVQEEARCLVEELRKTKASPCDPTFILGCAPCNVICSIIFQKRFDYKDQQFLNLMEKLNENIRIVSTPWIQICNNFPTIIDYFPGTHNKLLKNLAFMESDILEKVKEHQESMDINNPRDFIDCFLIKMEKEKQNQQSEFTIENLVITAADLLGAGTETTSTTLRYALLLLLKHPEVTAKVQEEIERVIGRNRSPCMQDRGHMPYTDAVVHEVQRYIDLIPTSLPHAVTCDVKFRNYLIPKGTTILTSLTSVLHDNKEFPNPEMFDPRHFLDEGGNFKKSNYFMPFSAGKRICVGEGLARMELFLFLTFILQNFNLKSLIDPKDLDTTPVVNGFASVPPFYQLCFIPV
The target of data set [14] is T6, CYP2D6 (Homo sapiens, UniProt P10635). The data set can be described thus: Inhibition of CYP2D6 in human liver microsomes assessed as residual activity using dextromethorphan as substrate at 50 uM relative to control. Conditions: probe dextromethorphan.
T6 sequence (P10635 whole entry): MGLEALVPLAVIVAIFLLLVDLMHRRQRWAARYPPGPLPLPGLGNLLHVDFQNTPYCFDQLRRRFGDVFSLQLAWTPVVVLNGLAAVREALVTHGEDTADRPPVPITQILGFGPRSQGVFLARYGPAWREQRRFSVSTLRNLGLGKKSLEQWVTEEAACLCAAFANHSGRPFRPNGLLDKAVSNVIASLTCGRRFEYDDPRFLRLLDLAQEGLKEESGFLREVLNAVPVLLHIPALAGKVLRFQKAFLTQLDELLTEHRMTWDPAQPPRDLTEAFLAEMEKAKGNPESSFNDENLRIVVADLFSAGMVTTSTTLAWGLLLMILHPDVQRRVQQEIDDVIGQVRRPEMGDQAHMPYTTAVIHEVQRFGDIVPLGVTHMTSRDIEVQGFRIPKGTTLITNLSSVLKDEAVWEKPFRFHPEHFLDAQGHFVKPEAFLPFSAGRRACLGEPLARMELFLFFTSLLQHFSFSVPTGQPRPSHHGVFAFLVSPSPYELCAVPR
The target in data set [15] is T7, CYP3A (Homo sapiens, UniProt P08684+P20815+P24462+Q9HB55). Description: Inhibition of CYP3A in human liver microsomes assessed as residual activity using midazolam as substrate at 50 uM relative to control. The conditions noted are these: probe midazolam.
Data set [16] deals with T2, CYP1A2. The data set can be described thus: in vitro. The conditions noted are these: liver microsomes, probe phenacetin.
Data set [17] has as its target T3, CYP2C8. The data set can be described thus: in vitro. The conditions noted are these: liver microsomes, probe paclitaxel.
The target of data set [18] is T4, CYP2C9. The data set can be described thus: in vitro. Conditions: liver microsomes, probe diclofenac.
In data set [19] the target is T5, CYP2C19. Description: in vitro. Conditions: liver microsomes, probe S-mephenytoin.
Data set [20] has as its target T6, CYP2D6. Description: in vitro. Conditions: liver microsomes, probe dextromethorphan.
The target in data set [21] is T7, CYP3A. Description: in vitro. The conditions noted are these: liver microsomes, probe midazolam.
For data set [22], the target named is T1, Aldehyde oxidase. Description: Drug metabolism in cryopreserved human hepatocytes assessed as aldehyde oxidase-mediated formation of oxozaleplon at 50 uM after 30 mins by LC-MS/MS analysis. The conditions noted are these: 0.5 h. The data set is classed as ADME, cell-based, Hepatocyte.
Data set [23] in a line: Drug metabolism in cryopreserved human hepatocytes assessed as CYP450-mediated formation of desethylzaleplon at 50 uM after 30 mins by LC-MS/MS analysis. The conditions noted are these: 0.5 h. Format: ADME, cell-based, Hepatocyte.

As to `CCN(C(C)=O)c1cccc(-c2ccnc3c(C#N)cnn23)c1` [ZALEPLON], the Drug metabolism entry in [1] was “metabolite_detected”; in [2] it was “metabolite_not_detected”; on Aldehyde oxidase [3] it was “metabolite_detected”; on Aldehyde oxidase [5] it was “metabolite_detected”; in [6], “metabolite_detected”. The Ki – broadly, a measure of affinity in units of concentration, obtained from inhibition or displacement – on Aldehyde oxidase [4] stood at 83 µM. At Aldehyde oxidase [4] (human, liver cytosol), the kinact (usually the rate constant of inactivation at saturating inhibitor) is 0.00105 s⁻¹. Further, the values for the Fm on Aldehyde oxidase [7] and on Aldehyde oxidase [8] were 0.7 and 0.56, respectively.

Turning to `CC(=O)Nc1cccc(-c2ccnc3c(C#N)cnn23)c1`, in data set [9], the Drug metabolism result is reported as “metabolite_detected”.

Take `Nc1nc(OCc2ccccc2)c2[nH]cnc2n1` [6-O-BENZYLGUANINE]: at Aldehyde oxidase [8], the Fm was 0.83.

For the compound `COc1ccc2c(c1)[C@]13CCCC[C@@H]1[C@H](C2)N(C)CC3` [DEXTROMETHORPHAN], the Fm on Aldehyde oxidase [8] came out at 0.39.

Consider `Cc1ncc2n1-c1ccc(Cl)cc1C(c1ccccc1F)=NC2` [MIDAZOLAM], for which the Fm is given as 0.08 at Aldehyde oxidase [7] and 0.05 on Aldehyde oxidase [8].

Regarding `CN(C)CCNC(=O)c1cccc2cc3ccccc3nc12`, the results for the Fm at Aldehyde oxidase [7] and on Aldehyde oxidase [8] were 0.53 and 0.76, respectively.

Take `N=C(N)NC(=O)c1cnn(-c2cccc3ncccc23)c1C1CC1` [ZONIPORIDE]: the Fm stood at 0.64 on Aldehyde oxidase [7] and 0.55 at Aldehyde oxidase [8].

For the compound `NNc1nncc2ccccc12` [HYDRALAZINE], the activity at 50 µM at CYP1A2 [10] amounted to 89%; on CYP2C8 [11] it was 95%; on CYP2C9 [12] it was 95%; at CYP2C19 [13] it was 90%; on CYP2D6 [14], 77%; at CYP3A [15], 76%. Moreover, the activity at 25 µM on CYP1A2 [16] was 100%; at CYP2C8 [17], 108%; on CYP2C9 [18] it was 105%; on CYP2C19 [19], 103%; at CYP2D6 [20], 92%; at CYP3A [21], 98%.

On to `CCN(C(C)=O)c1cccc(-c2cc(=O)[nH]c3c(C#N)cnn23)c1`, for which the Drug metabolism result (at Aldehyde oxidase [22]; in [23]) was “metabolite_not_detected” in each case.

On Aldehyde oxidase [8], `CC[C@H]1OC(=O)[C@H](C)C(=O)[C@H](C)[C@@H](O[C@@H]2O[C@H](C)C[C@H](N(C)C)[C@H]2O)[C@](C)(OC)C[C@@H](C)C(=O)[C@H](C)[C@H]2N(C3CN([C@H](C)c4ccnc5ncccc45)C3)C(=O)O[C@]12C` had a Fm of 0.61.

In the case of `CCNC(=O)OC1CCN(c2nncc3cc(OC)c(OC)cc23)CC1` [CARBAZERAN], the Fm came to 0.49 on Aldehyde oxidase [7] and 0.55 at Aldehyde oxidase [8].
